The values that follow come from ChEMBL document CHEMBL2406922, “Synthesis and Metabolic Studies of Host Directed Inhibitors for Anti Viral Therapy” (ACS Med Chem Lett, 2013).

A short description of data set [1]: Antiviral activity against Measles virus Edmonston infected in african green monkey Vero cells after 20 hrs by luciferase reporter gene assay. The data set is classed as functional, cell-based, Measles virus strain Edmonston. The settings on record: Measles morbillivirus. In outline: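 Cells seeded at 3×10^4/well and incubated 20 h, then infected with Renilla luciferase-expressing recombinant MeV-Edmonston (recMeV-ren) at MOI 0.2 TCID50/cell. Luciferase substrate added 28 h post-infection; bioluminescence read to quantify reporter expression.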
On the technique in general: In a reporter assay the amount or activity of a reporter protein is the signal.

Data set [2] deals with Influenza A virus. The data set is described as follows: Antiviral activity against Influenza A virus A/sw/Texas/2009(H1N1) virus by firefly luciferase reporter gene assay. The data set is classed as functional, organism-based. In outline:
(§1)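 293T cells were transfected with an IAV firefly-luciferase minigenome reporter plasmid (1 µg/10^5 cells), cryopreserved 28 h post-transfection, thawed, and seeded at 3×10^4 cells/well. After 20 h they were infected with TPCK-trypsin-activated IAV (MOI 0.1 pfu/cell). Luciferase bioluminescence was read 28 h post-infection after adding Bright-Glo or Dual-Glo substrate.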

Data set [3] relates to Influenza A virus. Briefly: Antiviral activity against Influenza A virus WSN/1933 (H1N1) infected in human 293T cells after 20 hrs by luciferase reporter gene assay. It counts as functional, organism-based. The settings on record: A/WSN/1933(H1N1), HEK-293T. The essentials: as §1
Data set [4] has as its system Respiratory syncytial virus. The data set is described as follows: Antiviral activity against Respiratory syncytial virus by firefly luciferase reporter gene assay. The data set is classed as functional, organism-based. The settings on record: human respiratory syncytial virus.
Data set [5] deals with Influenza A virus. Briefly: Antiviral activity against Influenza A virus A/Aichi/1968(H3N2) by firefly luciferase reporter gene assay. It counts as functional, organism-based. The essentials: as §1
The subject of data set [6] is Liver. Briefly: (§2) Half life in human liver S9 fraction. It counts as ADME, subcellular. The settings on record: s9.
Data set [7] is described as follows: Half life in hamster liver S9 fraction. The data set is classed as ADME, subcellular. The settings on record: cricetinae.
The nature of data set [8]: Solubility of the compound at pH 7.4. The data set is classed as physicochemical. Particulars: buffer.
Data set [9] is described as follows: as §2. It counts as ADME, subcellular. The settings on record: liver S9 fraction.

SMILES strings stand for the structures. Bounds are passed on as bounds.

Turning to `CCOC(=O)Cn1c(-c2nonc2NC(=O)c2ccccc2F)nc2ccccc21`, the EC50 (as a rule, the concentration giving half of the maximal effect) in data set [1] was determined as 0.023 µM; in [2] it was 0.1 µM; in data set [3], 0.012 µM; in data set [4], 0.14 µM; in [5], 0.05 µM.
As for `C#CCn1c([S+](=O)([O-])Cc2ccc(F)cc2)nc(-c2ccccc2)c1-c1ccccc1`, the half-maximal effective concentration (EC50) in data set [1] worked out at 0.74 µM; in [2], 0.2 µM; in [3] it was 0.5 µM; in [4], 0.45 µM; in [5], 0.92 µM. The compound further gave a t1/2 in [6] of 19 min. Besides, in [7], the half-life (usually how long it takes for the measured level to halve) is less than 2.5 min.
`COc1ccc(-n2c(SC(C)C(=O)Nc3ccc(C)cc3Cl)nc3ccccc32)cc1` (stereo unspecified): the 50% effective concentration (EC50) in data set [2] amounted to 0.04 µM; in [4], 0.07 µM.
Regarding `Cn1c(S(=O)(=O)C(F)(F)c2ccccc2)nc(-c2ccccc2)c1-c1ccccc1`, the EC50 in data set [1] and in [3] was greater than 10 µM each time.
As to `Cn1c(S(=O)(=O)C(F)(F)c2ccc(F)cc2)nc(-c2ccc(F)cc2)c1-c1ccc(F)cc1`, the EC50 in data set [1] and in data set [3] was greater than 10 µM each time. In [6], this compound showed a t1/2 greater than 90 min. Further, the half-life in [7] turned out to be 54 min.
In the case of `Cn1c(S(=O)(=O)Nc2ccccc2)nc(-c2ccccc2)c1-c1ccccc1`, the concentration for a half-maximal effect (EC50) in data set [1] and in data set [3] was greater than 10 µM each time. For the same compound, the t1/2 in data set [6] is 27 min. The compound further displayed a half-life in data set [7] of less than 2.5 min.
As for `Cn1c(C(=O)Nc2ccccc2F)nc(-c2ccccc2)c1-c1ccccc1`, the 50% effective concentration (EC50) in data set [1] came to 9 µM; in data set [3] it was 10 µM.
The matching figures for `Cn1c(C(=O)Nc2ccccc2[N+](=O)[O-])nc(-c2ccccc2)c1-c1ccccc1`: 9 µM and 6 µM.
On to `Cn1c(C(=O)Cc2ccccc2)nc(-c2ccccc2)c1-c1ccccc1`, for which the EC50 was greater than 10 µM in data set [1] and 10 µM in [3]. In [6], this compound came in with a t1/2 greater than 90 min. In [7], the half-life came out at 5 min.
For `Cn1c(C(O)Cc2ccccc2)nc(-c2ccccc2)c1-c1ccccc1` (stereo unspecified), the half-maximal effective concentration (EC50) in data set [1] and in data set [3] was greater than 10 µM in each case.
For the compound `Cn1c(CCc2ccccc2)nc(-c2ccccc2)c1-c1ccccc1`, the 50% effective concentration (EC50) in [1] stood at 6 µM; in data set [3] it was 10 µM.
`CN(Cc1nc(-c2ccccc2)c(-c2ccccc2)n1C)c1ccccc1`: the figures for the EC50 in data set [1] and in data set [3] were 0.91 µM and 0.88 µM, respectively. Besides, the t1/2 in [6] amounted to 165 min. Moreover, the solubility – broadly, the concentration that dissolves in the medium under given conditions – in data set [8] was less than 15 µg/mL. In data set [7], this compound gave a half-life of less than 5 min.
With `CN(Cc1nc(-c2ccccc2)c(-c2ccccc2)n1C)c1ccc(O)cc1`, the concentration for a half-maximal effect (EC50) in data set [1] and in [3] was 10 µM in each case.
For `CN(Cc1nc(-c2ccccc2)c(-c2ccccc2)n1C)c1ccccc1C(=O)O`, the EC50 in data set [1] and in data set [3] was 3 µM in each case. In [8], the solubility was greater than 300 µg/mL.
Turning to `CN(Cc1nc(-c2ccccc2)c(-c2ccccc2)n1C)c1ccccn1`, the EC50 in data set [1] and in data set [3] was 10 µM in each case.
With `Cn1c(CN(Cc2ccccc2)c2ccccc2)nc(-c2ccccc2)c1-c1ccccc1`, the EC50 in data set [1] and in data set [3] was greater than 10 µM each time.
Regarding `CCN(Cc1nc(-c2ccccc2)c(-c2ccccc2)n1C)c1ccccc1`, the concentration giving a half-maximal response (EC50) in [1] and in data set [3] was 10 µM each time.
As for `CCOC(=O)Cn1c(-c2ncsc2NC(=O)c2c(F)cccc2F)nc2ccccc21`, the EC50 in [1] and in [3] was 10 µM each time.
Regarding `CC(C)n1c(-c2csc(NC(=O)c3c(F)cccc3F)n2)nc2ccccc21`, the concentration for a half-maximal effect (EC50) amounted to 10 µM in data set [1] and 4 µM in data set [3].
For `O=C(O)Cn1c(-c2csc(NC(=O)c3c(F)cccc3F)n2)nc2ccccc21`, in that order: greater than 10 µM and greater than 10 µM.
The matching figures for `Cn1cc(NC(=O)c2ccccc2F)c(-c2nc3ccccc3[nH]2)n1`: greater than 10 µM and greater than 10 µM.
For `Nc1ccc(C(=O)Cn2c(-c3nccnc3NC(=O)c3ccccc3)nc3ccccc32)cc1`, in that order: greater than 10 µM and greater than 10 µM.
With `O=S(=O)(Cc1ccccc1)c1nc(-c2ccccc2)c(-c2ccccc2)[nH]1`, the half-maximal effective concentration (EC50) in data set [1] and in [3] was greater than 10 µM in each case. For the same compound, the t1/2 in data set [6] worked out at 14 min. In data set [7], the half-life is less than 2.5 min.
As to `Cn1c(S(=O)(=O)Cc2ccccc2)nc(-c2ccccc2)c1-c1ccccc1`, the results for the 50% effective concentration (EC50) in [1] and in [3] were 4 µM and 0.3 µM, respectively. The half-life was 2 min in [9] and less than 2.5 min in [7].
With `Cn1c(S(=O)(=O)Cc2ccc(F)cc2)nc(-c2ccc(F)cc2)c1-c1ccc(F)cc1`, the EC50 in data set [1] and in data set [3] was greater than 10 µM throughout. For the same compound, the t1/2 in data set [6] is less than 2.5 min. Moreover, the half-life in [7] was less than 2.5 min.
`CCn1c(S(=O)(=O)Cc2ccccc2)nc(-c2ccccc2)c1-c1ccccc1`: the results for the EC50 in data set [1] and in data set [3] were 1 µM and 2 µM, respectively.
For `O=S(=O)(Cc1ccccc1)c1nc(-c2ccccc2)c(-c2ccccc2)n1Cc1ccccc1`, in that order: greater than 10 µM and 10 µM.
`C=CCn1c(S(=O)(=O)Cc2ccc(F)cc2)nc(-c2ccccc2)c1-c1ccccc1`: the concentration for a half-maximal effect (EC50) was found to be 4.6 µM in data set [1] and 4.2 µM in data set [3].
The matching figures for `Cn1c(S(=O)(=O)Cc2ccncc2)nc(-c2ccccc2)c1-c1ccccc1`: greater than 10 µM and greater than 10 µM.
The matching figures for `Cn1c(S(=O)(=O)Cc2cccnc2)nc(-c2ccccc2)c1-c1ccccc1`: 9 µM and greater than 10 µM.
For `Cn1c(S(=O)(=O)Cc2ccc(F)cc2)nc(-c2ccc(F)cc2)c1-c1ccncc1`, in that order: greater than 10 µM and greater than 10 µM.
With `Cn1c(S(=O)(=O)Cc2ccc(F)cc2)nc(-c2ccc(F)cc2)c1-c1cccnc1`, the EC50 in [1] and in [3] was greater than 10 µM throughout.
As to `Cn1c(SCc2ccccc2)nc(-c2ccccc2)c1-c1ccccc1`, the EC50 in [1] was found to be 6 µM; in data set [3], 0.4 µM. Also, in data set [6], the t1/2 is on record as 15 min. The compound further yielded a half-life in data set [7] of 3 min.
Regarding `O=C(Nc1nonc1-c1nc2ccccc2[nH]1)c1ccccc1F`, the concentration for a half-maximal effect (EC50) in data set [1] and in data set [3] was greater than 10 µM each time.
As for `Nc1ccc(C(=O)Cn2c(-c3nonc3NC(=O)c3ccccc3F)nc3ccccc32)cc1`, the figures for the concentration for a half-maximal effect (EC50) in data set [1] and in data set [3] were 0.4 µM and 0.7 µM, respectively.
